This passage reports Activity and inhibition in vivo results from ChEMBL document CHEMBL1275301, “Antihypertensive activity of newer 1,4-dihydro-5-pyrimidine carboxamides: synthesis and pharmacological evaluation” (2010).

Calls of active or inactive are those of the source. No cut-off for these calls is given here.

The test system of test [1] is Rattus norvegicus. As to the kind of experiment: Antihypertensive activity against DOCA-salt induced hypertension in albino rat assessed as reduction in systolic blood pressure at 10 mg/kg, po up to 360 mins by tail-cuff method. In kind it is functional, organism-based. Also on record: dose 10 mg/kg. To be noted: Artery. Summed up:
(§1)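 Rats given DOCA 20 mg/kg s.c. twice weekly in olive oil for 4 weeks, with 1% w/v NaCl as drinking water, reaching systolic 160–180 mm Hg. Rats were trained in restrainer and tail-cuff sessions. Compounds in 0.5% CMC were dosed at 10 mg/kg by oral feeding needle, with vehicle and nifedipine groups. BP was read before dosing and after, with the tail warmed at 37 °C for 2–5 min. Each compound was run three times in one week and readings averaged.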

Test [2] has as its system Rattus norvegicus. Nature of the test: Antihypertensive activity against DOCA-salt induced hypertension in albino rat assessed as reduction in systolic blood pressure at 10 mg/kg, po after 900 mins by tail-cuff method. To be noted: Artery, 15 h. It is filed as functional. The essentials:
as §1

Test [3] has as its system Rattus norvegicus. As to the kind of experiment: Antihypertensive activity against DOCA-salt induced hypertension in albino rat assessed as reduction in systolic blood pressure at 10 mg/kg, po after 720 mins by tail-cuff method. In kind it is functional. Conditions: Artery, 12 h. The essentials:
as §1

Test [4] has as its system Rattus norvegicus. Nature of the test: Antihypertensive activity against DOCA-salt induced hypertension in albino rat assessed as reduction in systolic blood pressure at 10 mg/kg, po after 600 mins by tail-cuff method. It is filed as functional. Conditions: Artery, 10 h. Summed up: as §1
Test [5] deals with Rattus norvegicus. Nature of the test: Antihypertensive activity against DOCA-salt induced hypertension in albino rat assessed as reduction in systolic blood pressure at 10 mg/kg, po after 360 mins by tail-cuff method. It is filed as functional. Conditions: Artery, 6 h. Summed up: as §1
In test [6] the test system is Rattus norvegicus. As to the kind of experiment: Antihypertensive activity against DOCA-salt induced hypertension in albino rat assessed as reduction in systolic blood pressure at 10 mg/kg, po after 300 mins by tail-cuff method. In kind it is functional. Conditions: Artery, 5 h. The essentials: as §1
In test [7] the test system is Rattus norvegicus. Nature of the test: Antihypertensive activity against DOCA-salt induced hypertension in albino rat assessed as reduction in systolic blood pressure at 10 mg/kg, po after 240 mins by tail-cuff method. It is filed as functional. To be noted: Artery, 4 h. The essentials: as §1
Test [8] concerns Rattus norvegicus. As to the kind of experiment: Antihypertensive activity against DOCA-salt induced hypertension in albino rat assessed as reduction in systolic blood pressure at 10 mg/kg, po after 180 mins by tail-cuff method. To be noted: Artery, 3 h. In kind it is functional. The essentials: as §1
Test [9] deals with Rattus norvegicus. As to the kind of experiment: Antihypertensive activity against DOCA-salt induced hypertension in albino rat assessed as reduction in systolic blood pressure at 10 mg/kg, po after 120 mins by tail-cuff method. In kind it is functional. To be noted: Artery, 2 h. The essentials:
as §1

Test [10] concerns Rattus norvegicus. As to the kind of experiment: Antihypertensive activity against DOCA-salt induced hypertension in albino rat assessed as reduction in systolic blood pressure at 10 mg/kg, po after 60 mins by tail-cuff method. In kind it is functional. To be noted: Artery, 1 h. Summed up: as §1
Test [11] concerns Rattus norvegicus. Nature of the test: Antihypertensive activity against DOCA-salt induced hypertension in albino rat assessed as reduction in systolic blood pressure at 10 mg/kg, po after 30 mins by tail-cuff method. Conditions: Artery, 0.5 h. In kind it is functional. The essentials:
as §1

The test system of test [12] is Rattus norvegicus. Nature of the test: Antihypertensive activity against DOCA-salt induced hypertension in albino rat assessed as reduction in systolic blood pressure at 10 mg/kg, po after 15 mins by tail-cuff method. In kind it is functional. To be noted: Artery, 0.25 h. The essentials: as §1

For orientation: inhibition in vivo means the share of the control response that was lost under treatment. Regarding `COc1ccc(C2N=C(SCc3cccc(Cl)c3)NC(C)=C2C(=O)Nc2ccc(Br)cc2)cc1` (centres undefined), in the test on Rattus norvegicus [1], the outcome was Active. In addition, the inhibition in vivo at 10 mg/kg was found to be 22.6% in the test with Rattus norvegicus [2]; 26.8% in the test on Rattus norvegicus [3]; 32.8% in the test with Rattus norvegicus [4]; 39.7% with Rattus norvegicus [5]; 39% in the test on Rattus norvegicus [6]; 33.8% with Rattus norvegicus [7]. Also, the inhibition in vivo at 10 mg/kg in the test on Rattus norvegicus [8] was 27.3%; in the test with Rattus norvegicus [9], 21.1%; in the test on Rattus norvegicus [10] it was 15.4%; in the test on Rattus norvegicus [11] it was 7.7%; in the test on Rattus norvegicus [12], 3.1%.
On to `CC1=C(C(=O)Nc2ccc(F)cc2)C(c2ccc([N+](=O)[O-])cc2)N=C(SCc2ccccc2Cl)N1` (centres undefined), for which, in the test on Rattus norvegicus [1], the outcome was Active. In addition, the inhibition in vivo at 10 mg/kg came to 11.3% in the test with Rattus norvegicus [2]; 13.9% in the test with Rattus norvegicus [3]; 17.4% with Rattus norvegicus [4]; 21.6% in the test on Rattus norvegicus [5]; 18.5% in the test with Rattus norvegicus [6]; 15.9% in the test on Rattus norvegicus [7]. For the same compound, the inhibition in vivo at 10 mg/kg stood at 12.4% in the test with Rattus norvegicus [8]; 8.8% in the test with Rattus norvegicus [9]; 6.2% in the test on Rattus norvegicus [10]; 3.1% in the test on Rattus norvegicus [11]; 1.5% in the test with Rattus norvegicus [12].
Take `COC(=O)C1=C(C)NC(C)=C(C(=O)OC)C1c1ccccc1[N+](=O)[O-]` [NIFEDIPINE]: the outcome in the test with Rattus norvegicus [1] was Active. The inhibition in vivo at 10 mg/kg was 16.9% in the test on Rattus norvegicus [2]; 18.6% in the test on Rattus norvegicus [3]; 24.1% in the test with Rattus norvegicus [4]; 38.1% with Rattus norvegicus [5]; 32.3% in the test with Rattus norvegicus [6]; 25.6% in the test with Rattus norvegicus [7]. For the same compound, the inhibition in vivo at 10 mg/kg was 17.5% in the test on Rattus norvegicus [8]; 11.3% in the test on Rattus norvegicus [9]; 7.7% in the test with Rattus norvegicus [10]; 3.1% in the test with Rattus norvegicus [11]; 1.5% in the test on Rattus norvegicus [12].
Regarding `CC1=C(C(=O)Nc2ccc(F)cc2)C(c2ccc([N+](=O)[O-])cc2)N=C(SCc2ccc(F)cc2)N1` (centres undefined), the outcome in the test on Rattus norvegicus [1] was Active. For the same compound, the inhibition in vivo at 10 mg/kg with Rattus norvegicus [2] was found to be 13.8%; with Rattus norvegicus [3], 19.6%; with Rattus norvegicus [4], 25.6%; with Rattus norvegicus [5] it was 33%; in the test with Rattus norvegicus [6], 30.3%; with Rattus norvegicus [7], 25.6%. In addition, the inhibition in vivo at 10 mg/kg was found to be 20.1% with Rattus norvegicus [8]; 17% in the test with Rattus norvegicus [9]; 10.8% with Rattus norvegicus [10]; 5.7% in the test with Rattus norvegicus [11]; 3.1% in the test on Rattus norvegicus [12].
`CC1=C(C(=O)Nc2ccc([N+](=O)[O-])cc2)C(c2ccc(Br)cc2)N=C(SCc2ccc(Cl)cc2)N1` (centres undefined): the result in the test on Rattus norvegicus [1] was Active. The inhibition in vivo at 10 mg/kg in the test with Rattus norvegicus [2] stood at 19%; in the test on Rattus norvegicus [3] it was 29.4%; with Rattus norvegicus [4], 34.4%; with Rattus norvegicus [5], 39.2%; in the test on Rattus norvegicus [6], 37.9%; with Rattus norvegicus [7], 29.7%. Moreover, the inhibition in vivo at 10 mg/kg amounted to 19.1% in the test on Rattus norvegicus [8]; 13.9% in the test with Rattus norvegicus [9]; 10.8% in the test on Rattus norvegicus [10]; 6.2% in the test on Rattus norvegicus [11]; 3.1% in the test with Rattus norvegicus [12].
As to `COc1ccc(C2N=C(SCc3ccc(F)cc3)NC(C)=C2C(=O)Nc2ccc(Br)cc2)cc1` (centres undefined), the outcome in the test on Rattus norvegicus [1] was Active. Besides, the inhibition in vivo at 10 mg/kg turned out to be 15.4% in the test with Rattus norvegicus [2]; 19.1% in the test with Rattus norvegicus [3]; 24.1% with Rattus norvegicus [4]; 33.5% in the test on Rattus norvegicus [5]; 26.2% in the test on Rattus norvegicus [6]; 22.1% in the test on Rattus norvegicus [7]. Moreover, the inhibition in vivo at 10 mg/kg came out at 17% in the test on Rattus norvegicus [8]; 12.9% with Rattus norvegicus [9]; 8.7% in the test with Rattus norvegicus [10]; 6.2% with Rattus norvegicus [11]; 3.6% in the test with Rattus norvegicus [12].
With `COc1ccc(C2N=C(SCc3cccc(Cl)c3)NC(C)=C2C(=O)Nc2ccc(F)cc2)cc1OC` (centres undefined), the result in the test on Rattus norvegicus [1] was Active. Further, the inhibition in vivo at 10 mg/kg was determined as 13.3% in the test with Rattus norvegicus [2]; 15.5% in the test with Rattus norvegicus [3]; 17.4% with Rattus norvegicus [4]; 20.1% with Rattus norvegicus [5]; 16.4% in the test with Rattus norvegicus [6]; 14.9% in the test with Rattus norvegicus [7]. For the same compound, the inhibition in vivo at 10 mg/kg with Rattus norvegicus [8] is 13.4%; in the test with Rattus norvegicus [9] it was 10.8%; with Rattus norvegicus [10], 8.2%; in the test with Rattus norvegicus [11], 5.2%; in the test on Rattus norvegicus [12], 2.1%.
